Reference: ChEMBL document CHEMBL1275417, “Biological activities of novel gyrase inhibitors of the aminocoumarin class” (Antimicrob Agents Chemother, 2008)
In brackets after ≈: the same amount, converted by molar mass. Activity calls are given as the source filed them. The rule behind the calls is not given here.

Legend:
[1] = target: DNA gyrase subunit B (Escherichia coli, UniProt P0AES6); assay: Inhibition of Escherichia coli JM109 DNA gyrase subunit B assessed as ATP hydrolysis by ATPase assay
[2] = target: DNA gyrase subunit A (Escherichia coli K-12) (UniProt P0AES4); assay: Inhibition of Escherichia coli K-12 DNA gyrase A expressed in Escherichia coli DC2 assessed as compound concentration required for => 4-fold induction of luxCDABE operon by reported gene assay
Outline: (§1)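 E. coli DC2 carrying a gyrA or sulA promoter–luxCDABE (Photorhabdus) fusion plasmid. Grown overnight at 37°C in LB with 2 μg/ml tetracycline, then diluted 1:100 in LB without tetracycline and precultured 1.5 h at 37°C. Compounds were added from DMSO stocks to 1% final DMSO and incubated 5 h at 37°C. Bioluminescence was divided by A595, and induction factor is the treated/untreated ratio. The value is the lowest test concentration giving ≥4-fold induction.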

[3] = target: T1, Cell division inhibitor SulA (Escherichia coli K-12) (UniProt P0AFZ5); assay: Inhibition of Escherichia coli K-12 DNA sulA expressed in Escherichia coli DC2 assessed as compound concentration required for => 4-fold induction of luxCDABE operon by reported gene assay; outline: as §1
T1 sequence (whole entry): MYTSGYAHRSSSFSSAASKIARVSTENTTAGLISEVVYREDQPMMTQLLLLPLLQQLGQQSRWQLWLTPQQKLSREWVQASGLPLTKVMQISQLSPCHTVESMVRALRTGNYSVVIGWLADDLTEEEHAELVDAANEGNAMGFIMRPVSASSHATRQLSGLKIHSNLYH

[4] = tested on: Staphylococcus aureus; assay: Antibacterial activity against Staphylococcus aureus ATCC 29213 by broth microdilution method; format: functional
[5] = tested on: Staphylococcus aureus; assay: Antibacterial activity against Staphylococcus aureus ATCC 43300 by broth microdilution method; format: functional
[6] = tested on: Staphylococcus aureus; assay: Antibacterial activity against Staphylococcus aureus 80CR5 by broth microdilution method; format: functional
[7] = tested on: Streptococcus pneumoniae; assay: Antibacterial activity against Streptococcus pneumoniae ATCC 49619 by broth microdilution method; format: functional
[8] = tested on: Streptococcus pneumoniae; assay: Antibacterial activity against Streptococcus pneumoniae SL336-T by broth microdilution method; format: functional
[9] = tested on: Streptococcus pneumoniae; assay: Antibacterial activity against Streptococcus pneumoniae TUPELO by broth microdilution method; format: functional
[10] = tested on: Enterococcus faecalis; assay: Antibacterial activity against Enterococcus faecalis ATCC 29212 by broth microdilution method; format: functional
[11] = tested on: Enterococcus faecium; assay: Antibacterial activity against Enterococcus faecium ATCC 19434 by broth microdilution method; format: functional
[12] = tested on: Escherichia coli; assay: Antibacterial activity against Escherichia coli ATCC 25922 by broth microdilution method; format: functional
[13] = tested on: Escherichia coli; assay: Antibacterial activity against Escherichia coli UB1005 by broth microdilution method; format: functional
[14] = tested on: Escherichia coli; assay: Antibacterial activity against Escherichia coli DC2 by broth microdilution method; format: functional
[15] = tested on: Klebsiella pneumoniae; assay: Antibacterial activity against Klebsiella pneumoniae ATCC 27736 by broth microdilution method; format: functional
[16] = tested on: Pseudomonas aeruginosa; assay: Antibacterial activity against Pseudomonas aeruginosa ATCC 27853 by broth microdilution method; format: functional
[17] = tested on: Pseudomonas aeruginosa; assay: Antibacterial activity against Pseudomonas aeruginosa K799/WT by broth microdilution method; format: functional
[18] = tested on: Pseudomonas aeruginosa; assay: Antibacterial activity against Pseudomonas aeruginosa K799/61 by broth microdilution method; format: functional
[19] = target: DNA gyrase (Escherichia coli); assay: Inhibition of Escherichia coli JM109 DNA gyrase assessed as DNA triple helix formation by supercoiling assay

DNA gyrase subunit A (Escherichia coli K-12), sequence (P0AES4 whole entry, the tested form may be a part): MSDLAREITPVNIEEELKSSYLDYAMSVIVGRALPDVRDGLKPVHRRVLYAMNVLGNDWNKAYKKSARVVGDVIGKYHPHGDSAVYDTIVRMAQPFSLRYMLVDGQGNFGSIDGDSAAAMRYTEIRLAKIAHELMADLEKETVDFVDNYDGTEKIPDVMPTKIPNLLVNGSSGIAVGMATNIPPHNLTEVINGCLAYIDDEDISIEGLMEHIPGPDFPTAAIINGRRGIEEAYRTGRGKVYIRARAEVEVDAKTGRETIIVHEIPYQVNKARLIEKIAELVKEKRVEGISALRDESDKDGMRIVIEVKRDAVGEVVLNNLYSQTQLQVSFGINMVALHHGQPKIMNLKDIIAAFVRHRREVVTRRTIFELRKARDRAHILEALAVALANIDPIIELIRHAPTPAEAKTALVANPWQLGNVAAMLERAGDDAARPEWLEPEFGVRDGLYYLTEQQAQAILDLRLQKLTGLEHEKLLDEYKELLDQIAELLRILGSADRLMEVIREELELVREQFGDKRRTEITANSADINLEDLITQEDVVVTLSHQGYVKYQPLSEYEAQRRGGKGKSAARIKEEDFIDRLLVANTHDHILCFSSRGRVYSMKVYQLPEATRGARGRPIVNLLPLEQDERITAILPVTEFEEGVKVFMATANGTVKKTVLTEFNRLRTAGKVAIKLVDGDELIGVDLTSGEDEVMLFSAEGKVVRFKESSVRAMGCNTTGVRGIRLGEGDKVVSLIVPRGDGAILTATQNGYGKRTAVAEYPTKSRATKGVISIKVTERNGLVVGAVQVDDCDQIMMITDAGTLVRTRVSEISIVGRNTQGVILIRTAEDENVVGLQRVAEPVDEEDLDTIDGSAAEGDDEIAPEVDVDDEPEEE

Question: What does the source list for `COc1cc(C(=O)Nc2c(O)c3ccc(O[C@@H]4OC(C)(C)[C@H](OC)[C@@H](OC(=O)c5ccc(C)[nH]5)[C@H]4O)c(Cl)c3oc2=O)ccc1O`?
Answer: IC50 [1]: 122 nM; Activity [2]: 25 µM; Activity [3]: 6.3 µM; MIC [4]: 1 µg/mL (≈ 1.52 µM); MIC [5]: 1 µg/mL (≈ 1.52 µM); MIC [6]: 32 µg/mL (≈ 48.6 µM); MIC [7]: 2 µg/mL (≈ 3.03 µM); MIC [8]: 4 µg/mL (≈ 6.07 µM); MIC [9]: 8 µg/mL (≈ 12.1 µM); MIC [10]: 16 µg/mL (≈ 24.3 µM); MIC [11]: > 32 µg/mL; MIC [12]: > 32 µg/mL; MIC [13]: > 32 µg/mL; MIC [14]: 32 µg/mL (≈ 48.6 µM); MIC [15]: > 32 µg/mL; MIC [16]: > 32 µg/mL; MIC [17]: > 32 µg/mL; MIC [18]: 1 µg/mL (≈ 1.52 µM); IC50 [19]: 22 nM

Question: For `CCCc1cc(C(=O)Nc2c(O)c3ccc(O[C@@H]4OC(C)(C)[C@H](OC)[C@@H](OC(=O)c5ccc(C)[nH]5)[C@H]4O)c(C)c3oc2=O)ccc1O`, which IC50 [1] is on record?
Answer: 84 nM

Question: And the Activity [2]?
Answer: 3.1 µM

Question: And the Activity [3]?
Answer: 1.6 µM

Question: What about the MIC [4] of the same compound?
Answer: ≤ 0.06 µg/mL

Question: What about the MIC [5] of the same compound?
Answer: ≤ 0.06 µg/mL

Question: And the MIC [6]?
Answer: 32 µg/mL (≈ 49.2 µM)

Question: And the MIC [7]?
Answer: 2 µg/mL (≈ 3.07 µM)

Question: What about the MIC [8] of the same compound?
Answer: 2 µg/mL (≈ 3.07 µM)

Question: And the MIC [9]?
Answer: 4 µg/mL (≈ 6.15 µM)

Question: What about the MIC [10] of the same compound?
Answer: 16 µg/mL (≈ 24.6 µM)

Question: What about the MIC [11] of the same compound?
Answer: > 32 µg/mL

Question: And the MIC [12]?
Answer: > 32 µg/mL

Question: And the MIC [13]?
Answer: > 32 µg/mL

Question: And the MIC [14]?
Answer: 8 µg/mL (≈ 12.3 µM)

Question: What about the MIC [15] of the same compound?
Answer: > 32 µg/mL

Question: And the MIC [16]?
Answer: > 32 µg/mL

Question: What about the MIC [17] of the same compound?
Answer: > 32 µg/mL

Question: What about the MIC [18] of the same compound?
Answer: 0.5 µg/mL (≈ 0.768 µM)

Question: What about the IC50 [19] of the same compound?
Answer: 19 nM

Question: Which results are given for `CO[C@@H]1[C@@H](OC(=O)c2ccc(C)[nH]2)[C@@H](O)[C@H](Oc2ccc3c(O)c(NC(=O)/C=C/c4ccccc4)c(=O)oc3c2Cl)OC1(C)C`?
Answer: IC50 [1]: 90 nM; Activity [2]: 6.3 µM; Activity [3]: 3.1 µM; MIC [4]: 0.25 µg/mL (≈ 0.391 µM); MIC [5]: 1 µg/mL (≈ 1.56 µM); MIC [6]: > 32 µg/mL; MIC [7]: 8 µg/mL (≈ 12.5 µM); MIC [8]: 16 µg/mL (≈ 25 µM); MIC [9]: 16 µg/mL (≈ 25 µM); MIC [10]: 16 µg/mL (≈ 25 µM); MIC [11]: > 32 µg/mL; MIC [12]: > 32 µg/mL; MIC [13]: > 32 µg/mL; MIC [14]: 32 µg/mL (≈ 50.1 µM); MIC [15]: > 32 µg/mL; MIC [16]: > 32 µg/mL; MIC [17]: > 32 µg/mL; MIC [18]: 4 µg/mL (≈ 6.26 µM); IC50 [19]: 34 nM

Question: Which results are given for `CO[C@@H]1[C@@H](OC(=O)c2ccc(C)[nH]2)[C@@H](O)[C@H](Oc2ccc3c(O)c(NC(=O)c4cc(C)c(O)c(C)c4)c(=O)oc3c2)OC1(C)C`?
Answer: IC50 [1]: 229 nM; Activity [2]: > 100 µM; Activity [3]: inactive; MIC [4]: 4 µg/mL (≈ 6.42 µM); MIC [5]: 4 µg/mL (≈ 6.42 µM); MIC [6]: > 32 µg/mL; MIC [7]: 8 µg/mL (≈ 12.8 µM); MIC [8]: 16 µg/mL (≈ 25.7 µM); MIC [9]: 16 µg/mL (≈ 25.7 µM); MIC [10]: 16 µg/mL (≈ 25.7 µM); MIC [11]: > 32 µg/mL; MIC [12]: > 32 µg/mL; MIC [13]: > 32 µg/mL; MIC [14]: > 32 µg/mL; MIC [15]: > 32 µg/mL; MIC [16]: > 32 µg/mL; MIC [17]: > 32 µg/mL; MIC [18]: 8 µg/mL (≈ 12.8 µM); IC50 [19]: 120 nM
